One may read the IC50 as the concentration at which inhibition is half-maximal. By Ki is commonly meant a measure of affinity in units of concentration, obtained from inhibition or displacement. Higher therefore signals lower affinity. In general, inhibition refers to the percentage by which the read-out fell short of the control.

The source made the active and inactive calls. No cut-off for these calls is given here.

Test [1] relates to KB. Nature of the test: Cytotoxicity against human KB cells assessed as growth inhibition after 72 hrs by methylene blue staining-based assay. The test is classed as functional, cell-based.
Test [2] can be described thus: Cytotoxicity against human H460 cells assessed as growth inhibition after 72 hrs by methylene blue staining-based assay. In kind it is functional, cell-based. As to conditions: NCI-H460, 72 h.
The subject of test [3] is HT-29. Nature of the test: Cytotoxicity against human HT-29 cells assessed as growth inhibition after 72 hrs by methylene blue staining-based assay. In kind it is functional, cell-based. As to conditions: HT-29, 72 h.
Test [4] can be described thus: Cytotoxicity against human KB-S15 cells overexpressing P-gp170/MDR assessed as growth inhibition after 72 hrs by methylene blue staining-based assay. In kind it is functional, cell-based. As to conditions: KB-S15, 72 h.
Test [5] can be described thus: Inhibition of bovine brain MAP-rich tubulin polymerization measured every 30 secs for 30 mins by turbidometric method. Details: species or system Bos taurus.
Test [6] in a line: Cytotoxicity against human KB-VIN10 cells overexpressing P-gp170/MDR assessed as growth inhibition after 72 hrs by methylene blue staining-based assay. In kind it is functional, cell-based. The note with it: KB-VIN10, 72 h.
The target in test [7] is Tubulin. Description: Displacement of [3H]-colchicine from biotin-labeled tubulin (unknown origin) after 2 hrs by scintillation proximity assay. In kind it is protein-complex assay, Homo sapiens.
Test [8] has as its system MKN-45. Description: Cytotoxicity against human MKN45 cells assessed as growth inhibition after 72 hrs by methylene blue staining-based assay. In kind it is functional, cell-based. The note with it: MKN-45, 72 h.
Test [9] deals with HUVEC. Description: Induction of vascular disrupting activity in HUVEC assessed as VEGF-induced tube formation at 100 to 1000 nM after 4 hrs by microscopic analysis. The test is classed as functional, cell-based. As to conditions: Homo sapiens.
Test [10] in a line: Cytotoxicity against human KB-7d cells overexpressing MRP assessed as growth inhibition after 72 hrs by methylene blue staining-based assay. In kind it is functional, cell-based. The note with it: KB7D.
Test [11] deals with T1, Tubulin (Homo sapiens) (UniProt P68371+Q9H4B7+P0DPH7+P68366+Q13509+Q71U36+P04350+Q3ZCM7+P07437+P68363+Q9BQE3+Q6PEY2+Q13885+Q9BVA1+Q9BUF5). Nature of the test: Displacement of [3H]-colchicine from biotin-labeled tubulin (unknown origin) at 5 uM after 2 hrs by scintillation proximity assay relative to control. In kind it is protein-complex assay. A general note: Loss of bound radioactivity is the signal in a displacement assay; it reports binding, not function.

Test [12] deals with T1, Tubulin (Homo sapiens). Nature of the test: Displacement of [3H]-colchicine from biotin-labeled tubulin (unknown origin) at 1 uM after 2 hrs by scintillation proximity assay relative to control. The test is classed as protein-complex assay.
Test [13] concerns KB. Nature of the test: Induction of microtubule depolymerization in human KB cells at 1 uM after 6 hrs by immunofluorescence microscopic analysis. In kind it is cell-based. A digest of the protocol: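 KB cells on coverslips exposed to compound for 6 h; fixed in MeOH/Me2CO (1:1) at -20 °C for 1 h, blocked with 5% skim milk in PBS for 1 h, then anti-α-tubulin monoclonal (1:500) for 2 h and FITC-conjugated secondary (1:200) for 1 h at room temperature. Microtubule network viewed by fluorescence microscopy.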

Test [14] deals with HUVEC. Description: Induction of vascular disrupting activity in HUVEC assessed as VEGF-induced tube formation at 1000 nM after 4 hrs by microscopic analysis. As to conditions: Homo sapiens. In kind it is functional, cell-based. In a few lines:
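HUVECs plated at 2×10^4 cells/well on Matrigel in 20% FBS M199 with 20 ng/mL VEGF; capillaries formed over 4 h before compound or DMSO vehicle added. Imaged at addition and 4 h later; capillary tube networks counted manually under microscope (100×). Expressed relative to vehicle; mean ± SD of three separate experiments.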

As to `COc1ccc(S(=O)(=O)Nc2cccnc2Nc2ccc(O)cc2)cc1` [ABT-751], the 50% inhibitory concentration (IC50) turned out to be 0.251 µM in [1]; 0.218 µM in test [2]; 0.339 µM in test [3]; 0.206 µM in test [4]; 3.3 µM in test [5]; 0.227 µM in test [6]. Moreover, the IC50 in test [8] is 0.166 µM; in test [10] it was 0.205 µM. In addition, the affinity in test [7] corresponds to a Ki of 1.51 µM. Moreover, in test [9], the result was Active.
For the compound `COc1ccc(S(=O)(=O)n2ccc3ccnc(-c4ccc([N+](=O)[O-])cc4)c32)cc1`, the inhibition was determined as 46% in test [11] and 21% in [12].
In test [5], `COc1ccc(/C=C\c2cc(OC)c(OC)c(OC)c2)cc1O` [COMBRETASTATIN A4] registered an IC50 of 2.1 µM.
As to `COc1ccc(S(=O)(=O)n2ccc3ccnc(-c4ccco4)c32)cc1`, the inhibition in [11] turned out to be 81%; in test [12], 63%. Besides, the affinity in test [7] corresponds to a Ki of 0.38 µM.
For `COc1ccc(S(=O)(=O)n2ccc3ccnc(-c4ccc(Cl)cc4)c32)cc1`, the values for the inhibition in test [11] and in test [12] were 72% and 41%, respectively.
Turning to `COc1ccc(S(=O)(=O)n2ccc3ccnc(-c4cccs4)c32)cc1`, the inhibition in test [11] came to 70%; in [12], 30%.
For `CC(=O)O[C@H]1C(=O)[C@@]2(C)[C@H]([C@H](OC(=O)c3ccccc3)[C@]3(O)C[C@H](OC(=O)[C@H](O)[C@@H](NC(=O)c4ccccc4)c4ccccc4)C(C)=C1C3(C)C)[C@]1(OC(C)=O)CO[C@@H]1C[C@@H]2O` [PACLITAXEL], the figures for the IC50 in test [1] and in [10] were 0.0041 µM and 0.0079 µM, respectively. The result in test [13] was inactive.
As to `COc1ccc(S(=O)(=O)n2ccc3ccnc(-c4ccncc4)c32)cc1`, the inhibition was 59% in test [11] and 35% in [12].
The corresponding values for `COc1ccc(S(=O)(=O)n2ccc3ccnc(-c4ccc(N(C)C)cc4)c32)cc1` are 74% and 41%.
As for `CC[C@]1(O)C[C@H]2CN(CCc3c([nH]c4ccccc34)[C@@](C(=O)OC)(c3cc4c(cc3OC)N(C=O)[C@H]3[C@@](O)(C(=O)OC)[C@H](OC(C)=O)[C@]5(CC)C=CCN6CC[C@]43[C@@H]65)C2)C1` [VINCRISTINE], the half-maximal inhibitory concentration (IC50) in test [1] came out at 0.0006 µM; in [10], 0.0012 µM.
In the case of `COc1ccc(S(=O)(=O)n2ccc3ccnc(-c4ccc(C(F)(F)F)cc4)c32)cc1`, the inhibition was determined as 65% in test [11] and 35% in [12].
Turning to `O=c1[nH]cc(F)c(=O)[nH]1`, the result in test [14] was inactive.
For `COc1ccc(S(=O)(=O)n2ccc3ccnc(-c4ccccc4)c32)cc1`, the inhibition in [11] was 63%; in [12], 42%.
`COc1cc([C@@H]2c3cc4c(cc3[C@@H](O[C@@H]3O[C@@H]5CO[C@@H](C)O[C@H]5[C@H](O)[C@H]3O)[C@H]3COC(=O)[C@H]23)OCO4)cc(OC)c1O` [ETOPOSIDE]: the IC50 in test [4] amounted to 3.5 µM; in test [6], 23 µM; in [10] it was 54 µM.
`COc1cc2c(c(OC)c1OC)-c1ccc(OC)c(=O)cc1[C@@H](NC(C)=O)CC2` [COLCHICINE]: the IC50 was found to be 0.0198 µM in test [2]; 0.0152 µM in test [3]; 0.0354 µM in test [4]; 0.122 µM in [6]; 0.0115 µM in test [8]; 0.0518 µM in test [10]. In addition, the outcome in [13] was Active.
